Results published in ChEMBL document CHEMBL1148372 (J Med Chem, 2004).
“And” between values parts separate entries of the source, which are not always exact repeats. Equal entries are not always repeated.

Key:
D(2) dopamine receptor [1] = biological target: T1, D(2) dopamine receptor (Rattus norvegicus, UniProt P61169); assay: In vitro effective concentration tested on HEK293 cells co-transfected with rat Dopamine receptor D2 using FLIPR assay; Not an agonist up to 10 uM; type: functional, cell-based
Rattus norvegicus [2] = assay: In vivo maximal penile erection in rats 60 min after subcutaneous administration; type: functional
How it was run: (§1)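 Conscious male Wistar rats, adapted 60 min to a dim red-lit room, tested between 9:00 a.m. and 3:00 p.m. Dosed subcutaneously, then caged singly and observed directly for 60 min. Percent incidence is the share of animals with one or more erections; 8–30 animals per group. Maximally effective dose is the dose giving peak incidence, with significance versus control.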

D(2) dopamine receptor [3] = biological target: T2, D(2) dopamine receptor (Homo sapiens, UniProt P14416); assay: In vitro effective concentration tested on HEK293 cells co-transfected with human Dopamine receptor D2 using FLIPR assay; Not an agonist up to 10 uM; type: functional, cell-based
D(2) dopamine receptor [4] = biological target: T2, D(2) dopamine receptor; assay: In vitro binding affinity tested on human Dopamine receptor D2 (long) using [3H]spiperon as a radioligand
D(2) dopamine receptor [5] = biological target: T2, D(2) dopamine receptor; assay: In vitro binding affinity tested on human Dopamine receptor D2 (short) using [3H]spiperone as a radioligand
[6] = biological target: T3, 5-hydroxytryptamine receptor 1A (Homo sapiens, UniProt P08908); assay: In vitro binding affinity tested on human 5-hydroxytryptamine 1A receptor
T3 sequence (P08908 whole entry): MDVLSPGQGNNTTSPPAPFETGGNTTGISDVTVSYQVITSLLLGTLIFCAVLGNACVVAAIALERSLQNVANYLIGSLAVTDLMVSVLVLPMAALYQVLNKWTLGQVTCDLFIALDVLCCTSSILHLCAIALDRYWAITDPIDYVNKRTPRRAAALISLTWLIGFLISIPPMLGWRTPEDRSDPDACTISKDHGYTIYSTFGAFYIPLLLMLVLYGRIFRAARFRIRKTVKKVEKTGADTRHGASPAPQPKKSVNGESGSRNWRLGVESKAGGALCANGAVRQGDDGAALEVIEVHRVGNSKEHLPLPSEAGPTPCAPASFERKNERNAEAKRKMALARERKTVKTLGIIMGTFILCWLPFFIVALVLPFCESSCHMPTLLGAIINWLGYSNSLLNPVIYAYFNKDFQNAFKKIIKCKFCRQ

Rattus norvegicus [7] = assay: In vivo maximal effective dose tested in rats for erection 60 min after subcutaneous administration; type: functional; how it was run: as §1
[8] = biological target: T4, D(4) dopamine receptor (Homo sapiens) (UniProt P21917); assay: In vitro efficacy tested on human Dopamine receptor D4.4 were co-expressed with GRqo5 in HEK293 cells using FLIPR assay (Efficacy relative to 10 uM dopamine); type: cell-based
T4 sequence (whole entry): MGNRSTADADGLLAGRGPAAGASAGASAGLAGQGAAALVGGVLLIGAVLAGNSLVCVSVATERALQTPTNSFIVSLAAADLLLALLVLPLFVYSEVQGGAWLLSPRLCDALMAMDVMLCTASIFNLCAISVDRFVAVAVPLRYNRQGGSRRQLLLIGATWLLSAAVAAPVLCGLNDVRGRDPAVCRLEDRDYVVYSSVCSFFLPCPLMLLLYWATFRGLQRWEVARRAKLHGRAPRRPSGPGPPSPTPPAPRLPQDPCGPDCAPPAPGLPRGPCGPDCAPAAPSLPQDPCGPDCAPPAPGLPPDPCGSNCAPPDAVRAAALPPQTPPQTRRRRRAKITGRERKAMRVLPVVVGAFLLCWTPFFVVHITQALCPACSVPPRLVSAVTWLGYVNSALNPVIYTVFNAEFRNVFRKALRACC
How it was run: (§2)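 HEK293 cells coexpressing human D4.4 receptor and Gαqo5, plated at 20 000 cells/well and grown 2 days. Loaded 1 h at 23 °C with 4 µM Fluo-4 plus 0.04% Pluronic F-127 in DPBS, washed four times. Compound added, fluorescence read over 3 min.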

D(2) dopamine receptor [9] = biological target: T2, D(2) dopamine receptor; assay: In vitro binding affinity tested on human Dopamine receptor D2 using [3H]spiperon as a radioligand
D(4) dopamine receptor [10] = biological target: T5, D(4) dopamine receptor (Rattus norvegicus, UniProt P30729); assay: In vitro effective concentration tested on HEK293 cells co-transfected with rat Dopamine receptor D4 using FLIPR assay; type: cell-based
T5 sequence (P30729 whole entry): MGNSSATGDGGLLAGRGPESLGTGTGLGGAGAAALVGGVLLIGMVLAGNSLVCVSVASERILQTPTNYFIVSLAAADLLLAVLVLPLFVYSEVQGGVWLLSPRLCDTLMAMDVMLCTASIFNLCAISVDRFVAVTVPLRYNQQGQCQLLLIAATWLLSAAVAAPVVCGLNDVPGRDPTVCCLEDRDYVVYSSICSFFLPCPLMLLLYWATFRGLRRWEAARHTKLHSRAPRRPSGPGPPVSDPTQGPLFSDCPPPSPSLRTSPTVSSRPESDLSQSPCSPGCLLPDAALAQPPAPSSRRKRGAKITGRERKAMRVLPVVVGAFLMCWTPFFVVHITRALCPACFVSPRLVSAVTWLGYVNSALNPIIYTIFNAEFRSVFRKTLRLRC

D(4) dopamine receptor [11] = biological target: T6, D(4) dopamine receptor (Homo sapiens, UniProt P21917); assay: In vitro EC50 tested on HEK293 cells co-transfected with human Dopamine receptor D4.4 using FLIPR assay; type: cell-based; how it was run: as §2
T6 sequence (P21917 whole entry): T4 sequence (whole entry)

[12] = Binding affinity tested against D4.2 receptor in Chinese hamster ovary cell line (CHO cells) using [3H]spiperone as a radioligand; type: cell-based, Cricetulus griseus
D(4) dopamine receptor [13] = biological target: T5, D(4) dopamine receptor; assay: In vitro effective concentration tested on HEK293 cells co-transfected with rat Dopamine receptor D4 using FLIPR assay; Not an agonist up to 10 uM; type: functional, cell-based
How it was run: (§3)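 HEK cells co-transfected with the target receptor plus Gαqo5. […] Compounds were tested up to 10 µM. Untransfected cells served as a control.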

[14] = biological target: D(2) dopamine receptor (Rattus norvegicus) (UniProt P61169); assay: In vitro efficacy tested on ferret Dopamine receptor D2 were co-expressed with GRqo5 in HEK293 cells using FLIPR assay (Efficacy relative to 10 uM dopamine); type: functional, cell-based; how it was run: as §3
[15] = biological target: D(2) dopamine receptor (Rattus norvegicus) (UniProt P61169); assay: In vitro efficacy tested on rat Dopamine receptor D2 were coexpressed with GRqo5 in HEK293 cells using FLIPR assay (Efficacy relative to 10 uM dopamine); type: functional, cell-based; how it was run: as §3
D(4) dopamine receptor [16] = biological target: T6, D(4) dopamine receptor; assay: In vitro effective concentration tested on HEK293 cells co-transfected with human Dopamine receptor D4 using FLIPR assay; Not an agonist up to 10 uM; type: functional, cell-based
How it was run: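 Human D4.4 receptor co-expressed with Gαqo5 in HEK293 cells, plated at 20 000 cells/well and grown 2 days. Loaded with 4 µM Fluo-4 and 0.04% Pluronic F-127 in DPBS with glucose and pyruvate for 1 h at 23 °C, then washed. Compound added and fluorescence read over 3 min on FLIPR. […] EC50 is the concentration giving half-maximal response.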

D(2) dopamine receptor [17] = biological target: T2, D(2) dopamine receptor; assay: In vitro efficacy tested on human Dopamine receptor D2 were co-expressed with GRqo5 in HEK293 cells using FLIPR assay (Efficacy relative to 10 uM dopamine); type: functional, cell-based
[18] = biological target: T7, Adrenergic receptor alpha-2 (Homo sapiens, UniProt P08913+P18825+P18089); assay: Binding affinity towards human alpha-2 adrenergic receptor; type: protein assay
T7 sequence (P08913 whole entry): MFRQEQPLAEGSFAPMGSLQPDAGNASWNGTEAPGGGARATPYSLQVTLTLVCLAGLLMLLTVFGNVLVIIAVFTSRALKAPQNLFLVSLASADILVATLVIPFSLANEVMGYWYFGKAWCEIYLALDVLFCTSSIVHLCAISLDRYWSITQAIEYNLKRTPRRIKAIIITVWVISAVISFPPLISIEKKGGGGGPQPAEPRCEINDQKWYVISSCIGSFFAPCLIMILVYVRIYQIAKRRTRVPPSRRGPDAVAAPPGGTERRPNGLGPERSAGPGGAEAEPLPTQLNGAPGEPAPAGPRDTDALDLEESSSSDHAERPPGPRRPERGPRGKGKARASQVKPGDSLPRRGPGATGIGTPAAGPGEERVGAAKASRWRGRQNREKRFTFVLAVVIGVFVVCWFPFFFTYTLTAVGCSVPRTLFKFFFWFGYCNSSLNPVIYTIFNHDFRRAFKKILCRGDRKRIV
T7 sequence (P18825 whole entry): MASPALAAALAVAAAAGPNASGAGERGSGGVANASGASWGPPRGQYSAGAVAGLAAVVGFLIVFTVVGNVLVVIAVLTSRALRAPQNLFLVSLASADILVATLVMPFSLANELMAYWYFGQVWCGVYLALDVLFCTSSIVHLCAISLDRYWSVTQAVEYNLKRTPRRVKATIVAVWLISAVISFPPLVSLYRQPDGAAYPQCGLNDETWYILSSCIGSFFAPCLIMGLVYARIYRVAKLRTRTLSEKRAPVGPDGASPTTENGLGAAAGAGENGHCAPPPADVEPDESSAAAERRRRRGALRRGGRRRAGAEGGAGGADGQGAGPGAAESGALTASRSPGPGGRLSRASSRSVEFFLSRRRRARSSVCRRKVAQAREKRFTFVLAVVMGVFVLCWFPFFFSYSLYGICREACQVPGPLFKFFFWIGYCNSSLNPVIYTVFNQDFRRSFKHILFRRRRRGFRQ
T7 sequence (P18089 whole entry): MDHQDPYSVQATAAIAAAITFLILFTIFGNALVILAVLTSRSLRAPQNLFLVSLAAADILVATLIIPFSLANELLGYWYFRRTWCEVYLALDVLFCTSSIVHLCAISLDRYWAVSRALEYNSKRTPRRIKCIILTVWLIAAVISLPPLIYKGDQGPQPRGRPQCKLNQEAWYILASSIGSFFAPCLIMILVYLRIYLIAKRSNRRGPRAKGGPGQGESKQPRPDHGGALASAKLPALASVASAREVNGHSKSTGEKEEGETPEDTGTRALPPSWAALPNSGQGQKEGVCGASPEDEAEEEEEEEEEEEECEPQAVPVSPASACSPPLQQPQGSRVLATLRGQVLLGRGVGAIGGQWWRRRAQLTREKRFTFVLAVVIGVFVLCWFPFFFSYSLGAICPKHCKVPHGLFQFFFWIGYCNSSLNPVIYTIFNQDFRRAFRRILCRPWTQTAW

[19] = biological target: D(2) dopamine receptor (Rattus norvegicus) (UniProt P61169); assay: In vitro efficacy tested on rat Dopamine receptor D2 were co-expressed with GRqo5 in HEK293 cells using FLIPR assay (Efficacy relative to 10 uM dopamine); type: cell-based
[20] = biological target: Kappa-type opioid receptor (Homo sapiens, UniProt P41145); assay: Binding affinity towards human Opioid receptor kappa 1
[21] = biological target: T3, 5-hydroxytryptamine receptor 1A; assay: Binding affinity towards human 5-hydroxytryptamine 1A receptor
D(3) dopamine receptor = D(3) dopamine receptor (Homo sapiens, UniProt P35462); assay: Binding affinity towards human Dopamine receptor D3
D(4) dopamine receptor [22] = biological target: T6, D(4) dopamine receptor; assay: Binding affinity towards human D4.4 receptor
How it was run: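 Membranes from HEK-293 cells transfected with human D4.4 receptor, stored at -80 °C. Filtration through glass microfiber filters, three cold Tris washes, scintillation counting; Ki derived.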

D(2) dopamine receptor [23] = biological target: T2, D(2) dopamine receptor; assay: Binding affinity towards human Dopamine receptor D2
D(2) dopamine receptor [24] = biological target: T1, D(2) dopamine receptor; assay: In vitro effective concentration tested on HEK293 cells co-transfected with rat Dopamine receptor D2 using FLIPR assay; type: cell-based

Chain of D(2) dopamine receptor (Rattus norvegicus) (P61169 whole entry): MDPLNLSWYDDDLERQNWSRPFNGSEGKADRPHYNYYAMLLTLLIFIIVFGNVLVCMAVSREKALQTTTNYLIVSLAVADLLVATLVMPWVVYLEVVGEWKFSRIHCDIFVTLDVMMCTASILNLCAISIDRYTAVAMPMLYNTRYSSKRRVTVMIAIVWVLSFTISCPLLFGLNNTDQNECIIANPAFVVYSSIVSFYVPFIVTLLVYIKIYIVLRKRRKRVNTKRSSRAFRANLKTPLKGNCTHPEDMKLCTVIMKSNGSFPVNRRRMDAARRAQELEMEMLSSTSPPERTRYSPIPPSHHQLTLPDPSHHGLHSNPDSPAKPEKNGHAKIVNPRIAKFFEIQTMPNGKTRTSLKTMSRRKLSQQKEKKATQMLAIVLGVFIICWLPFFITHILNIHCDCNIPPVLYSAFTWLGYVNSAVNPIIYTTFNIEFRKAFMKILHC
T2 sequence (P14416 whole entry): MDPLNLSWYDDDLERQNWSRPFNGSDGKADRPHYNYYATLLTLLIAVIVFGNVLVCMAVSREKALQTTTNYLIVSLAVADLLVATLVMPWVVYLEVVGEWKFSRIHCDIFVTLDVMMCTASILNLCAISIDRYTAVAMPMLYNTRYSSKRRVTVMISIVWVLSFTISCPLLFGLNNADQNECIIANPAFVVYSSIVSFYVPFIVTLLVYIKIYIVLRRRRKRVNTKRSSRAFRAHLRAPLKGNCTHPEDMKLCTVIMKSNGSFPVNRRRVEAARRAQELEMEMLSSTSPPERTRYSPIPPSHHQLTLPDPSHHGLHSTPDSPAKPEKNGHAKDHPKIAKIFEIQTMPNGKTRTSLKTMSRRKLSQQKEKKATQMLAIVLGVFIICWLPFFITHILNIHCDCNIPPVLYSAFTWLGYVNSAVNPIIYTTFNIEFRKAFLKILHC
T1 sequence (P61169 whole entry): as the sequence (P61169 whole entry) above
Chain of D(3) dopamine receptor (P35462 whole entry): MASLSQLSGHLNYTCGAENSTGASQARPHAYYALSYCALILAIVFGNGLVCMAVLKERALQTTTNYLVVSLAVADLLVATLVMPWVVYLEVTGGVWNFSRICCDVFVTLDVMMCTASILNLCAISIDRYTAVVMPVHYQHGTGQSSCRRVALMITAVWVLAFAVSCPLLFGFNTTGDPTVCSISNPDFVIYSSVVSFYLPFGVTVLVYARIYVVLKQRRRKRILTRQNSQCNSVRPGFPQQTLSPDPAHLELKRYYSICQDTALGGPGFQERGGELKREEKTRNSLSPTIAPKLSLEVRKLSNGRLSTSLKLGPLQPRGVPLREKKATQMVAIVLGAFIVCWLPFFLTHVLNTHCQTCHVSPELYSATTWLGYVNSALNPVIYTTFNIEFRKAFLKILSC
Chain of Kappa-type opioid receptor (P41145 whole entry): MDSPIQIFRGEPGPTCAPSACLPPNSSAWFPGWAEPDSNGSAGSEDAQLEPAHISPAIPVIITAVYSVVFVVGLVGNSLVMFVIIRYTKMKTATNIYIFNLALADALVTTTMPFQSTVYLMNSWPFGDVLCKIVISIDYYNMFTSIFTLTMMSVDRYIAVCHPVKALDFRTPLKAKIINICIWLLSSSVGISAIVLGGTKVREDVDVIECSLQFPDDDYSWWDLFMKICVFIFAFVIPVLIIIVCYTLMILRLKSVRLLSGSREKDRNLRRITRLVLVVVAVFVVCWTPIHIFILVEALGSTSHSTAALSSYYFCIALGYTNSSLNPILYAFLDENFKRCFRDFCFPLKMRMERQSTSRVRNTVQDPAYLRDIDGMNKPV

For `c1ccc(N2CCN(Cc3nc4ccccc4[nH]3)CC2)nc1` [ABT-724], the EC50 (D(2) dopamine receptor [1]) was “Not Active”, the Activity (Rattus norvegicus [2]) was 77% and the EC50 (D(2) dopamine receptor [3]) was “Not Active”. For the same compound, the Ki (D(2) dopamine receptor [4]) was 15 µM, the Ki (D(2) dopamine receptor [5]) was 51 µM and the Ki [6] was > 10 µM and 2780 µM. It also gave an Effective dose (Rattus norvegicus [7]) of 0.03 µM/kg, an Efficacy [8] of 61% and a Ki (D(2) dopamine receptor [9]) of 0.16 µM. It also gave an EC50 (D(4) dopamine receptor [10]) of 0.0143 µM.

With `c1ccc(N2CCN(Cc3nc4ccccc4[nH]3)CC2)cc1` the Activity (Rattus norvegicus [2]) was 75%, the EC50 (D(4) dopamine receptor [11]) was 0.0306 µM and the Effective dose (Rattus norvegicus [7]) was 0.03 µM/kg. The Ki [12] was 0.033 µM and the Efficacy [8] was 33%.

With `CN[C@@H]1Cc2cccc3[nH]c(=O)n(c23)C1` [SUMANIROLE] the EC50 (D(4) dopamine receptor [13]) was “Not Active”, the Efficacy [14] was 90% and the Efficacy [15] was 103%. For the same compound, the EC50 (D(4) dopamine receptor [16]) was “Not Active” and the Efficacy (D(2) dopamine receptor [17]) was 93%.

`Fc1ccc2[nH]c(CN3CCN(c4ccccn4)CC3)cc2c1` gave a Ki [18] of 0.4 µM, an Efficacy [19] of 89% and an Activity (Rattus norvegicus [2]) of 83%. The EC50 (D(2) dopamine receptor [3]) was “Not Active”, the Ki [20] was 0.3 µM and the Effective dose (Rattus norvegicus [7]) was 1 µM/kg. The Ki [21] was 0.2 µM, the Ki (D(3) dopamine receptor) was 0.56 µM and the Ki (D(4) dopamine receptor [22]) was 0.0036 µM. It also gave a Ki (D(2) dopamine receptor [23]) of 0.12 µM, an EC50 (D(4) dopamine receptor [10]) of 0.036 µM and an EC50 (D(2) dopamine receptor [24]) of 0.055 µM.
